The nature of data set [1]: Hemolytic activity in human red blood cells assessed as hemolysis at 8 ug/ml incubated for 60 min relative to control. It counts as toxicity, cell-based, Erythrocyte. The conditions noted are these: at 8 µg/mL, read-out: Activity. Put shortly: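 Washed human RBCs at 0.25×10^8 cells/mL final in PBS, mixed with PA (stocks 16–1024 µg/mL, equal volume). Shaken 10 min, then incubated 60 min at 37 °C, 5% CO2. Cells pelleted at 1000 × g; supernatant hemoglobin read at OD405. 5% Triton X-100 taken as 100% hemolysis; water as negative control.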

In data set [2] the test system is Acinetobacter baumannii. Nature of the data set: Synergistic antibacterial activity against Acinetobacter baumannii assessed as fractional inhibitory concentration index incubated for 20 to 24 hrs in presence of vancomycin by checkerboard broth microdilution assay. Format: functional. The conditions noted are these: time 20-24 hrs. Put shortly:
(§1)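 Checkerboard broth microdilution. E. coli K12 or A. baumannii clinical isolate grown to mid-log (OD ~0.8) and diluted to ~10^5 CFU/mL in MHB. Two-fold dilutions of rifampicin or vancomycin run across the plate against two-fold PA dilutions down it. Incubated 20–24 h at 37 °C, OD read at 470 nm. FICi calculated from the combination MICs.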

In data set [3] the test system is Staphylococcus aureus. Kind of data set: Antibacterial activity against methicillin resistant Staphylococcus aureus JE2 assessed as fold increase in MIC after 21 days by broth microdilution method relative to MIC before 21 days. Format: functional. The conditions noted are these: time 21 day. Background: Broth dilution looks for growth in wells or tubes with falling amounts of substance.

For data set [4], the system named is Escherichia coli. Nature of the data set: Antibacterial activity against Escherichia coli K12 incubated for 20 to 24 hrs by broth microdilution method. It counts as functional. The note with it: time 20-24 hrs. Put shortly:
(§2)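 Broth microdilution: colonies suspended directly to 1.5×10^8 CFU/mL (0.5 McFarland), then diluted in Mueller–Hinton broth to ~10^5 CFU/mL final. PA stock 1 mg/mL in water, pH 7, serially diluted in MHB. Plates incubated 20–24 h at 37 °C. MIC = lowest concentration inhibiting growth, read as OD600 with optional 1% TTC staining. Triplicate.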

The test system of data set [5] is Staphylococcus aureus. Kind of data set: Antibacterial activity against methicillin resistant Staphylococcus aureus JE2 assessed as fold increase in MIC after 21 days in presence of vancomycin by broth microdilution method relative to MIC before 21 days. Format: functional. The note with it: time 21 day.
Data set [6] concerns Escherichia coli. Nature of the data set: Synergistic antibacterial activity against Escherichia coli K12 assessed as potentiation of vancomycin-induced antibacterial activity by vancomycin MIC incubated for 20 to 24 hrs by checkerboard broth microdilution assay. Format: functional. The note with it: time 20-24 hrs. The method in brief: as §1
Data set [7] relates to Staphylococcus aureus. Kind of data set: Antibacterial activity against methicillin-resistant Staphylococcus aureus JE2 incubated for 20 to 24 hrs by broth microdilution method. Format: functional. The note with it: time 20-24 hrs. The method in brief: (§3)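 Broth microdilution in MHB: direct colony suspension at 0.5 McFarland diluted to ~10^5 CFU/mL final; peptide stock 1 mg/mL in water at pH 7, serially diluted. Incubated 20-24 h at 37 °C; MIC taken as the lowest concentration inhibiting growth (OD 600 nm, 1% TTC stain); triplicate; vancomycin and gentamicin as positive controls.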

In a further data set the test system is HEK293. Kind of data set: Cytotoxicity against HEK293 cells assessed as reduction in cell viability at 64 to 256 ug/ml incubated for 24 hrs by XTT assay. It counts as toxicity, cell-based. The conditions noted are these: human, hek293, 24 h, dose 64-256 µg/ml. The method in brief:
(§4)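 HEK-293 cells, passages 3–8, seeded at 5×10^4 per well and preincubated 24 h at 37 °C, 5% CO2. Medium replaced with serially diluted PA, final 8–256 µg/mL, for 24 h, in triplicate. XTT reagent (0.5 mg/mL) added for 4 h at 37 °C, then absorbance read at 600 nm.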

In data set [8] the test system is Staphylococcus aureus. Nature of the data set: Ratio of MIC for methicillin-resistant Staphylococcus aureus JE2 at pH 5.5 to MIC for methicillin-resistant Staphylococcus aureus JE2 at pH 7.0.
Data set [9] is described as follows: Cytotoxicity against HEK293 cells assessed as cell viability up to 64 ug/ml incubated for 24 hrs by XTT assay relative to control. It counts as toxicity, cell-based. The conditions noted are these: human, up to 64 µg/mL, read-out: Activity. Put shortly: as §4
In general terms: Formazan colour is commonly taken as a measure of viable cells.

Data set [10] concerns Cell membrane. Kind of data set: Induction of inner membrane permeability in Escherichia coli K12 at 4 ug/mL by propidium iodide staining based spectrofluorometry. Format: subcellular. The note with it: dose 4.0 µg/ml. The method in brief: (§5)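 E. coli K12 grown in MHB to mid-log, washed twice in PBS, and diluted to 10^6 CFU/mL in 5 mM HEPES + glucose. Cells preincubated with […] at least 15 min at 37 °C. Then treated with agent at 1/8, 1× or 2× MIC, or with PA–vancomycin 1:1. Fluorescence read at ex 535 / em 615 nm. Polymyxin B as positive control; untreated cells as negative control.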

The nature of data set [11]: Retention time of the compound by RP-HPLC analysis. Format: physicochemical. The method in brief: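 Reverse-phase HPLC, linear gradient 0–100% acetonitrile in water with 0.1% TFA over 20 min; retention time recorded.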
The subject of data set [12] is Cell membrane. Nature of the data set: Induction of inner membrane permeability in Escherichia coli K12 by propidium iodide staining based spectrofluorometry. It counts as subcellular. The note with it: dose 4-64 µg/ml. The method in brief: as §5
A short description of data set [13]: Self assembly property of the compound assessed as formation of micelles at 1 mg/ml incubated overnight by transmission electron microscopy. Format: physicochemical. Put shortly: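 Samples were dissolved at 2 mM in water, pH 7, and left at room temperature overnight. Applied to copper grids for 5 min, blotted, and negatively stained with NanoVan for 30 s. Imaged by TEM at 120 kV.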

For data set [14], the system named is Escherichia coli. Kind of data set: Synergistic antibacterial activity against Escherichia coli K12 assessed as fractional inhibitory concentration index incubated for 20 to 24 hrs in presence of vancomycin by checkerboard broth microdilution assay. It counts as functional. The note with it: time 20-24 hrs. Put shortly:
as §1

Data set [15] has as its system Cell membrane. Kind of data set: Induction of inner membrane permeability in Escherichia coli K12 at FICI in presence of vancomycin by propidium iodide staining based spectrofluorometry. Format: subcellular. The conditions noted are these: dose 4.0 µg/ml. The method in brief:
as §5

Data set [16] concerns Escherichia coli. Kind of data set: Synergistic antibacterial activity against Escherichia coli K12 incubated for 20 to 24 hrs in presence of vancomycin by checkerboard broth microdilution assay. It counts as functional. The note with it: time 20-24 hrs. Put shortly:
as §1

For data set [17], the system named is Escherichia coli. Kind of data set: Synergistic antibacterial activity against Escherichia coli K12 assessed as potentiation of vancomycin-induced antibacterial activity by measuring fold increase in vancomycin MIC incubated for 20 to 24 hrs by checkerboard broth microdilution assay relative to vancomycin alone. The conditions noted are these: time 20-24 hrs. It counts as functional. The method in brief: as §1

For data set [18], the system named is Cell membrane. Kind of data set: Induction of inner membrane permeability in Escherichia coli K12 at 2 times FICI in presence of vancomycin by propidium iodide staining based spectrofluorometry. Format: subcellular. The note with it: dose 2.0 µg/ml. Put shortly: as §5
The subject of data set [19] is Acinetobacter baumannii. Kind of data set: Antibacterial activity against Acinetobacter baumannii incubated for 20 to 24 hrs by broth microdilution method. It counts as functional. The conditions noted are these: time 20-24 hrs. The method in brief:
as §2

The test system of data set [20] is Staphylococcus aureus. Kind of data set: Antibacterial activity against methicillin-resistant Staphylococcus aureus 13C incubated for 20 to 24 hrs by broth microdilution method. It counts as functional. The note with it: time 20-24 hrs. The method in brief: as §3
Data set [21] concerns Escherichia coli. Nature of the data set: Ratio of MIC for Escherichia coli K12 at pH 5.5 to MIC for Escherichia coli K12 at pH 7.0.
Data set [22] in a line: Self assembly property of the compound assessed as zeta potential at 250 ug/mL at pH 7 measured after 2 hrs. It counts as physicochemical. The note with it: pH 7, 2 h, dose 250 µg/ml. The method in brief: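 Peptide self-assembled at 1 mg/mL, pH 7, annealed 2 h at 80 °C, and aged overnight. Diluted to 250 µg/mL in water; zeta potential measured at 25 °C.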

≈ marks a conversion by molar mass, not a printed value. Calls of active or inactive are those of the source. Starred links: 1 amine or outer side, 2 acyl side, 3 side chain; linkers in the order of their positions; H or OH if unused. Non-standard residues stand in square brackets, D forms with d. Residues, ends and D or L forms follow the SMILES beside them. X1 = CCCCCCCCCCCCCCCCN([C@@H](CCCCN)C(=O)[*:2])[*:1] A value given as a limit tells only on which side of the number the result lay.

For the compound `CCCCCCCCCCCCCCCCN[C@@H](CCCCN)C(=O)N[C@@H](Cc1c[nH]cn1)C(=O)N[C@@H](CCCCN)C(=O)N[C@@H](Cc1c[nH]cn1)C(=O)N[C@@H](CCCCN)C(=O)O` (H-[X1]HKHK-OH), in data set [1], the hemolysis at 1 h, 8 ug/ml is 28.2%. Further, the “fractional inhibitory concentration index (FICI)” value in the data set with Acinetobacter baumannii [2] was 1; in the data set with Escherichia coli [14], 0.15. Also, the “fold change (FC)” value with Staphylococcus aureus [3] is given as 8; in the data set on Staphylococcus aureus [5], 8; with Escherichia coli [17] it was 32. In addition, the MIC (in general, the smallest concentration in the dilution series that meets the test's criterion for growth inhibition) in the data set with Escherichia coli [4] is 32 µg/mL (≈ 35.5 µM); with Escherichia coli [6] it was 4 µg/mL; with Staphylococcus aureus [7], 64 µg/mL (≈ 71 µM); in the data set with Escherichia coli [16] it was 4 µg/mL; against Acinetobacter baumannii [19], 64 µg/mL (≈ 71 µM); in the data set with Staphylococcus aureus [20] it was 32 µg/mL (≈ 35.5 µM). The Activity result in the data set with HEK293 was “Non-Toxic”; with Cell membrane [12] it was “Dose-Dependent Effect”; in data set [13], “Active”; in data set [22], 15.8 mV. For the same compound, the Ratio with Staphylococcus aureus [8] and in the data set on Escherichia coli [21] was more than 1 in each case. For the same compound, in data set [9], the viability at 24 h was 100%. Besides, the result in the data set with Cell membrane [10], in the data set with Cell membrane [15] and with Cell membrane [18] was Active. Also, the Retention_time in data set [11] turned out to be 13.4 min.
